Test results as given in ChEMBL document CHEMBL1649362, “Cytotoxic triterpenoids from Maytenus retusa” (J Nat Prod, 2010).
Counter-ions that a name gives are not always drawn.

How the values were obtained:
HL-60 [1] = assay: Cytotoxicity against human HL60 cells at 30 uM after 48 hrs by MTT assay; format: functional; details: HL-60, 48 h
How it was run: (§1)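 HL60 cells (ATCC) grown in RPMI with 10% FBS and seeded at 10 000 cells/well. After 48 h exposure, MTT added (0.5 mg/mL final) for 3 h at 37 °C. Formazan dissolved in SDS-HCl (20% SDS, 0.02 M HCl) and read at 570 nm. IC50 obtained by nonlinear regression.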

HL-60 [2] = assay: Cytotoxicity against human HL60 cells at 10 uM after 48 hrs by MTT assay; format: functional; details: HL-60, 48 h; how it was run: as §1
MCF7 [3] = assay: Cytotoxicity against human MCF7 cells at 10 uM after 48 hrs by MTT assay; format: functional; details: MCF7, 48 h
How it was run: (§2)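 MCF-7 cells (ATCC) maintained in DMEM with 10% FBS and plated at 10 000 cells/well. MTT (0.5 mg/mL final) then incubated 3 h at 37 °C. Formazan solubilized in 20% SDS/0.02 M HCl and absorbance read at 570 nm. IC50 from nonlinear regression.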

MCF7 [4] = assay: Cytotoxicity against human MCF7 cells at 30 uM after 48 hrs by MTT assay; format: functional; details: MCF7, 48 h; how it was run: as §2
HL-60 [5] = assay: Cytotoxicity against human HL60 cells at 1 uM after 48 hrs by MTT assay; format: functional; details: HL-60, 48 h; how it was run: as §1
MCF7 [6] = assay: Cytotoxicity against human MCF7 cells at 1 uM after 48 hrs by MTT assay; format: functional; details: MCF7, 48 h; how it was run: as §2
MCF7 [7] = assay: Cytotoxicity against human MCF7 cells after 48 hrs by MTT assay; format: functional, cell-based; details: MCF7, 48 h; how it was run: as §2
HL-60 [8] = assay: Cytotoxicity against human HL60 cells after 48 hrs by MTT assay; format: functional, cell-based; details: HL-60, 48 h; how it was run: as §1

SMILES	inhibition at 30 µM (HL-60 [1])	inhibition at 10 µM (HL-60 [2])	inhibition at 10 µM (MCF7 [3])	inhibition at 30 µM (MCF7 [4])	inhibition at 1 µM (HL-60 [5])	inhibition at 1 µM (MCF7 [6])	IC50 (MCF7 [7])	IC50 (HL-60 [8])
COC(=O)[C@]1(C)CC[C@]2(C)CC[C@]3(C)C4CC(=O)c5cc(O)c(O)cc5[C@]4(C)CC[C@@]3(C)[C@@H]2C1 (some centres undefined)	65%	64%	0%	44%	35%	4%		
CC1=C2C3C(=O)C=C4C(=CC(=O)C(O)=C4C)[C@]3(C)CC[C@@]2(C)[C@@H]2C[C@@H](C)C(=O)C[C@]2(C)C1 (some centres undefined)	51%	0%	11%	5%	0%	9%		
CC1=C(O)C(=O)C=C2C1=CC=C1[C@@]2(C)CC[C@@]2(C)[C@@H]3C[C@@](C)(O)C(=O)C[C@]3(C)CC[C@]12C	90%	89%	100%	100%	80%	21%	1.4 µM	0.2 µM
CC1=C(O)C(=O)C=C2C1=CC=C1[C@@]2(C)CC[C@@]2(C)[C@@H]3C[C@@H](C)C(=O)C[C@]3(C)CC[C@]12C [TINGENONE]	96%	100%	97%	100%	46%	17%	3 µM	0.5 µM
COc1cccc2c1C(=O)c1c(O)c3c(c(O)c1C2=O)C[C@@](O)(C(=O)CO)C[C@@H]3O[C@H]1C[C@H](N)[C@H](O)[C@H](C)O1 [DOXORUBICIN HYDROCHLORIDE]	100%	89%	76%	98%	100%	69%	> 10 µM	0.1 µM
COc1c(O)cc2c(c1C(=O)O)C(=O)C=C1[C@@]2(C)CC[C@@]2(C)[C@@H]3C[C@@H](C)C(=O)C[C@]3(C)CC[C@]12C	59%	57%	17%	11%	78%	15%		
Cc1c(O)c(O)cc2c1C(=O)C=C1[C@@]2(C)CC[C@@]2(C)[C@@H]3C[C@@H](C)C(=O)C[C@]3(C)CC[C@]12C [6-OXOTINGENOL]	100%	85%	8%	17%	45%	10%		
CC1=C(O)C(=O)CC2[C@]3(C)CC[C@@]4(C)[C@@H]5C[C@](C)(C(=O)O)CC[C@]5(C)CC[C@]4(C)C3CC[C@]12C=O (some centres undefined) [CANGORONINE]	60%	48%	9%	15%	40%	16%		
CC1=C(O)C(=O)C=C2C1=CC(=O)[C@@H]1[C@@]2(C)CC[C@@]2(C)[C@@H]3C[C@@H](C)C(=O)C[C@]3(C)CC[C@]12C [AMAZOQUINONE]	100%	61%	16%	18%	66%	10%		
COC(=O)[C@]1(C)CC[C@]2(C)CC[C@]3(C)C4=CC=C5C(=CC(=O)C(O)=C5C)[C@]4(C)CC[C@@]3(C)[C@@H]2C1 [PRISTIMERIN]	100%	100%	100%	100%	96%	42%	0.4 µM	0.2 µM
COC(=O)[C@@]1(C)C[C@@H]2[C@@](C)(CC[C@]3(C)C4CC(=O)c5c(cc(O)c(O)c5C=O)[C@]4(C)CC[C@@]23C)CC1=O (some centres undefined) [MACROCARPIN A]	100%	100%	25%	36%	0%	14%	> 30 µM	1.7 µM
COC(=O)[C@@]1(C)C[C@@H]2[C@@](C)(CC[C@]3(C)C4CC(=O)c5c(cc(O)c(O)c5C)[C@]4(C)CC[C@@]23C)CC1=O (some centres undefined) [BLEPHARODOL]	100%	79%	8%	7%	69%	15%		
COC(=O)[C@@]1(C)C[C@@H]2[C@@](C)(CC[C@]3(C)C4=CC=C5C(=CC(=O)C(O)=C5C)[C@]4(C)CC[C@@]23C)CC1=O [21-OXOPRISTIMERINE]	100%	88%	32%	91%	0%	0%	10 µM	1.4 µM
COC(=O)[C@]1(C)CC[C@]2(C)CC[C@]3(C)C4C(=O)C=C5C(=CC(=O)C(O)=C5C)[C@]4(C)CC[C@@]3(C)C2C1 (some centres undefined) [DISPERMOQUINONE]	100%	100%	25%	60%	0%	9%	> 30 µM	1.7 µM
CC1=C(O)C(=O)C=C2C1=CC=C1[C@@]2(C)CC[C@@]2(C)[C@@H]3C[C@@H](C)C(=O)[C@@H](O)[C@]3(C)CC[C@]12C [TINGENIN B]	88%	82%	96%	100%	55%	16%	4.4 µM	0.7 µM
CC1=C(O)C(=O)C=C2C1=CC=C1[C@@]2(C)CC[C@@]2(C)[C@@H]3C[C@](C)(O)C(=O)C[C@]3(C)CC[C@]12C [20ALPHA-HYDROXYTINGENONE]	87%	100%	85%	100%	25%	14%	4.7 µM	0.4 µM
